Measured values from different studies.
Each line is one published result; the experiments were not run side by side. pIC50: −log10 of the molar value.
Dihydroorotate dehydrogenase, mitochondrial, putative: Dihydroorotate dehydrogenase, mitochondrial, putative (Plasmodium vivax, UniProt A5K1N1)
CDK7 with cyclin H: Cyclin-dependent kinase 7, with cyclin H (CDK7, Homo sapiens, UniProt P50613)
HDAC6: Protein deacetylase HDAC6 (HDAC6, Homo sapiens, UniProt Q9UBN7)
MEP1B: Meprin A subunit beta (MEP1B, Homo sapiens, UniProt Q16820)
F2: Prothrombin (F2, Homo sapiens, UniProt P00734)
KCNK9: Potassium channel subfamily K member 9 (KCNK9, Homo sapiens, UniProt Q9NPC2)
PDE4D: 3',5'-cyclic-AMP phosphodiesterase 4D (PDE4D, Homo sapiens, UniProt Q08499)
GRM7: Metabotropic glutamate receptor 7 (GRM7, Homo sapiens, UniProt Q14831)

Cc1nc(NC2CCc3cc(Cl)ccc3C2)c2c(C)noc2n1 (stereo not drawn)
pIC50 (Dihydroorotate dehydrogenase, mitochondrial, putative; enzyme activity; inhibitor; absorbance): 7.24

O=c1cc(-c2ccc3c(c2)OCO3)oc2c1ccc1occc12
pIC50 (CDK7 with cyclin H; enzyme activity; inhibitor; ADP detection): < 4.00

CCCON(Cc1ccc(C(=O)NO)cc1)C(=O)Nc1ccc(N(C)C)cc1
pIC50 (HDAC6; enzyme activity; inhibitor; fluorescence): 7.66

O=C(CCN(Cc1ccc2c(c1)OCO2)Cc1ccc(Cl)cc1F)NO
pIC50 (MEP1B; enzyme activity; inhibitor): 6.02

O=c1cc(-c2ccccc2)oc2ccc3ccccc3c12
pIC50 (CDK7 with cyclin H; enzyme activity; inhibitor; ADP detection): 5.53

COc1cc(/C=N/n2c(C)nc3ccc(C)cc3c2=O)ccc1OCc1ccccc1
pIC50 (F2; enzyme activity; inhibitor): 4.58

CC(C)=CCC[C@@H](C)c1ccc(C)c(O)c1
pIC50 (UDP-glucuronosyltransferase 2B7 (UGT2B7, Homo sapiens, UniProt P16662); enzyme activity; inhibitor; 1 h): 4.38

CN1CCN(c2ccc(Nc3ncc4cc(C#N)c(=O)n(C5CCCC5)c4n3)cc2)CC1
pIC50 (Dual specificity protein kinase TTK (TTK, Homo sapiens, UniProt P33981); enzyme activity; inhibitor): 7.18

CCOC(=O)C1=C(C)NC(C)=C(C(=O)OC)C1c1cccc([N+](=O)[O-])c1 (stereo not drawn)
pIC50 (KCNK9; ion flux; inhibitor): < 4.52

Cc1nc2ccc(Br)cc2c(=O)n1/N=C/c1ccc(C(=O)O)cc1
pIC50 (F2; enzyme activity; inhibitor): 4.31

Cc1nc2ccccc2n1Cc1cc(F)c(C(=O)NO)c(F)c1
pIC50 (HDAC6; enzyme activity; inhibitor): 6.02

COc1ccc(C2=NN(C3CCCCCC3)C(=O)[C@@H]3CC=CC[C@H]23)cc1-c1ccc(C(N)=O)cc1 (relative stereo)
pIC50 (PDE4D; enzyme activity; inhibitor): 6.90

C[C@@H]1O[C@H](OP(=O)(O)OP(=O)(O)OC[C@H]2O[C@@H](n3cnc4c(=O)[nH]c(N)nc43)[C@H](O)[C@@H]2O)[C@@H](F)[C@H](O)[C@@H]1O
pIC50 (Alpha-(1,3)-fucosyltransferase 7 (FUT7, Homo sapiens, UniProt Q11130); cell-free assay): ~5.60

O=C(CCN(Cc1ccncc1)Cc1ccc(Cl)c(O)c1F)NO
pIC50 (MEP1B; enzyme activity; inhibitor): 6.15

O=C(N[C@@H](Cc1c[nH]c2ccccc12)C(=O)O)c1ccc(Cl)cc1
pIC50 (Free fatty acid receptor 3 (FFAR3, Homo sapiens, UniProt O14843); calcium signal; antagonist): < 4.60

CC(C)(C)n1nc(-c2cnc3cc(OC4CC4)ccc3c2)c(C(N)=O)c1N
pIC50 (Mitogen-activated protein kinase 1 (MAPK1, Homo sapiens, UniProt P28482); cell-free assay): < 5.00

COc1ccc(-c2coc(-c3cc(OC(F)(F)F)ccc3-n3cncn3)n2)cc1OC
pIC50 (GRM7; calcium signal; antagonist): < 5.00

COCCOC(=O)C1=C(C)NC(C)=C(C(=O)OC(C)C)C1c1cccc([N+](=O)[O-])c1 (stereo not drawn)
pIC50 (Potassium channel subfamily K member 18 (KCNK18, Homo sapiens, UniProt Q7Z418); ion flux; inhibitor): 4.76

COc1cc(/C=C2\SC(=O)NC2=O)cc(F)c1OCCNc1nc2c(cnn2C2CCCC2)c(=O)[nH]1
pIC50 (PDE4D; enzyme activity; inhibitor): 6.12

O=C(O)[C@H]1O[C@@H](O[C@H]2[C@H](O)[C@@H](NS(=O)(=O)O)[C@@H](OCCNS(=O)(=O)O)O[C@@H]2COS(=O)(=O)O)[C@H](O)[C@@H](O)[C@@H]1O[C@H]1O[C@H](COS(=O)(=O)O)[C@@H](O)[C@H](O)[C@H]1NS(=O)(=O)O
pIC50 (Coagulation factor X (F10, Bos taurus, UniProt P00743); enzyme activity; inhibitor; absorbance): < 5.70

CC(C)n1c(/C=C/C(O)CC(O)CC(=O)O)c(-c2ccc(F)cc2)c2ccccc21 (stereo not drawn)
pIC50 (3-hydroxy-3-methylglutaryl-coenzyme A reductase (HMGCR, Homo sapiens, UniProt P04035); enzyme activity; inhibitor; absorbance): 6.76

COC(=O)C1=C(C)NC(C)=C(C(=O)OCCN(C)Cc2ccccc2)C1c1cccc([N+](=O)[O-])c1 (stereo not drawn)
pIC50 (KCNK9; ion flux; inhibitor): < 4.52

Cc1nc(NC2CCc3cc(Br)ccc3C2)c2c(C)noc2n1 (stereo not drawn)
pIC50 (Dihydroorotate dehydrogenase, mitochondrial, putative; enzyme activity; inhibitor; absorbance): 6.82

COc1ccc([C@@H]2CN(C(=O)[C@@H](O)CO)C[C@@]2(C)[C@@H](C)O)cc1OC1CN(c2ccc(C)cn2)C1
pIC50 (PDE4D; enzyme activity; inhibitor): 9.85

OCc1ccc2c(c1C#Cc1ccc(O)cc1)C(c1ccc(O)cc1)(c1ccc(O)cc1)c1cc(O)ccc1-2
pIC50 (PDE4D; enzyme activity; inhibitor): 6.57

NC(=O)c1cccc(-c2cccc(OC(=O)NC3CCCCC3)c2)c1
pIC50 (Liver carboxylesterase 1 (CES1, Homo sapiens, UniProt P23141); enzyme activity; inhibitor): 7.41

CCCC[C@H](NC(=O)[C@H](C)c1c(C)[nH]c2ccc(O)cc12)c1ncc(-c2cc3ccccc3nc2OC)[nH]1
pIC50 (HDAC6; enzyme activity; inhibitor): < 4.35

COc1cc(N2CCN(C)CC2)ccc1Nc1ncc2c(n1)N(C)c1ccccc1C(=O)N2
pIC50 (Mitogen-activated protein kinase 7 (MAPK7, Homo sapiens, UniProt Q13164); enzyme activity; inhibitor; radiometric): 5.92

C=CC(=O)Nc1ccc(N2CCC[C@@H](Nc3ncc(Cl)c(-c4c[nH]c5ccccc45)n3)C2)cc1C
pIC50 (CDK7 with cyclin H; enzyme activity; inhibitor; FRET): 6.71

Nc1ccc(-c2ccncc2)cc1NC(=O)N1CCCC1
pIC50 (HDAC6; enzyme activity; inhibitor): < 4.48

COc1cc(NCC(=O)Nn2c(C)nc3ccc(Cl)cc3c2=O)cc(OC)c1OC
pIC50 (F2; enzyme activity; inhibitor): 4.20

CNCCCOc1cc2nc(N3CCCN(C)CC3)nc(NC3CCN(C)CC3)c2cc1OC
pIC50 (Histone-lysine N-methyltransferase EHMT2 (EHMT2, Homo sapiens, UniProt Q96KQ7); enzyme activity; inhibitor): 7.35

Cc1cn([C@H]2C[C@H](N=[N+]=[N-])[C@@H](CO)O2)c(=O)[nH]c1=O
pIC50 (Gag-Pol polyprotein, reverse transcriptase (gag-pol, Human immunodeficiency virus type 1 group M subtype B, UniProt P04585); enzyme activity; inhibitor; ELISA): 4.92

COc1ccc2c(Oc3ccc4c(C(=O)Nc5ccccc5N)cccc4c3)ccnc2c1
pIC50 (Potassium/sodium hyperpolarization-activated cyclic nucleotide-gated channel 4 (HCN4, Homo sapiens, UniProt Q9Y3Q4); ion current; inhibitor): < 5.00

COc1ccc2cc(/C=N/n3c(C)nc4ccc(Br)cc4c3=O)ccc2c1
pIC50 (F2; enzyme activity; inhibitor): 4.28

CC(C)C[C@H](NC(=O)[C@H](CCC(=O)O)NC(=O)[C@@H](NC(=O)[C@H](CO)NC(=O)[C@H](CCCCN)NC(=O)[C@H](CCC(N)=O)NC(=O)[C@H](Cc1ccc(O)cc1)NC(=O)[C@H](CCCNC(=N)N)NC(=O)[C@@H](N)CCCNC(=N)N)[C@@H](C)O)C(=O)O
pIC50 (Antigen peptide transporter 1/Antigen peptide transporter 2 (Homo sapiens, UniProt Q03518+Q03519); ligand displacement): 7.00

Cc1nc2ccccc2n1Cc1c(F)c(F)c(C(=O)NO)c(F)c1F
pIC50 (HDAC6; enzyme activity; inhibitor): 5.46

Cc1nc2ccc(Cl)cc2c(=O)n1NC(=O)CCl
pIC50 (F2; enzyme activity; inhibitor): 4.08

COc1ccc(-c2nnc(-c3cc(OC(F)(F)F)ccc3-n3ccnc3)o2)cc1OC
pIC50 (GRM7; calcium signal; antagonist): 6.22

N#Cc1nc(NCc2cccc(-c3cc4ccccc4n3S(=O)(=O)c3ccccc3)c2)c2ncn(CCCO)c2n1
pIC50 (Cathepsin B-like cysteine protease (Trypanosoma brucei, UniProt Q6R7Z5); enzyme activity; inhibitor): < 4.82

O=C(CCN(Cc1ccncc1)Cc1ccc2c(c1)OCO2)NO
pIC50 (MEP1B; enzyme activity; inhibitor): 5.09

CC[C@H](C)[C@H](NC(C)=O)C(=O)N[C@@H](CCC(=O)O)C(=O)N[C@H](C(=O)N[C@H](C=O)CC(=O)O)[C@@H](C)O
pIC50 (Caspase-10 (CASP10, Homo sapiens, UniProt Q92851); enzyme activity; inhibitor): 7.90
